Experimental data: ChEMBL document CHEMBL1124386, “Selective thyromimetics. Cardiac-sparing thyroid hormone analogues containing 3'-arylmethyl substituents” (J Med Chem, 1989)
In brackets after ≈: the same amount, converted by molar mass. Activity calls are given as the source filed them. The rule behind the calls is not given here.

Columns and labels:
[1] = test system: Rattus norvegicus; test: In vivo binding affinity for 3,5,3'' triiodothyronine receptor of heart nuclei 1 hr after intravenous administration; format: organism-based
[2] = test system: Rattus norvegicus; test: In vivo binding affinity for 3,5,3' triiodothyronine receptor of liver nuclei 1 hour after intravenous administration; format: organism-based
[3] = test system: Rattus norvegicus; test: Potency for induction of GPDH (mitochondrial cytochrome C 3-phosphoglycerate oxidoreductase) was measured 48 hr after single im injection relative to T3 in heart; LM=low maximal response after 2 daily doses of 50 mg/kg; format: functional, organism-based; parameters: dose 50 mg/kg; settings: filed as partial agonist
[4] = test system: Thyroid hormone receptor (Rattus norvegicus); test: Binding affinity to thyroid hormone receptor, relative to 3,5,3' triiodothyronine receptor, in isolated nuclei of heart
[5] = organism: Rattus norvegicus; test: Selectivity ratio of ID50 in liver and heart
How it was run: (§1)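 Liver/heart selectivity in rats, calculated as (relative ID50)liver divided by (relative ID50)heart, from in vivo nuclear binding 1 h after intravenous dosing.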

[6] = Binding affinity to the thyroid hormone receptor was determined in vitro in isolated nuclei of rat liver relative to 3,5,3' triiodothyronine; format: tissue-based
[7] = test system: Rattus norvegicus; test: Potency for induction of GPDH (mitochondrial cytochrome C3-phosphoglycerate oxidoreductase) was measured 48 hours after single intramuscular injection relative to T3 in liver; format: functional
[8] = test system: Rattus norvegicus; test: Potency for induction of GPDH (mitochondrial cytochrome C3-phosphoglycerate oxidoreductase) was measured 48 hr after single im injection relative to T3 in heart; I=inactive after 2 daily doses of 50 mg/kg; format: functional, organism-based; parameters: dose 50 mg/kg
[9] = test system: Rattus norvegicus; test: Potency for induction of GPDH (mitochondrial cytochrome C 3-phosphoglycerate oxidoreductase) was measured 48 hr after single im injection relative to T3 in liver; LM=low maximal response after 2 daily doses of 50 mg/kg; format: functional, organism-based; parameters: dose 50 mg/kg; settings: filed as partial agonist
[10] = test system: Rattus norvegicus; test: Potency for induction of GPDH (mitochondrial cytochrome C3-phosphoglycerate oxidoreductase) was measured 48 hours after single intramuscular injection relative to T3 in heart; format: functional
[11] = biological target: T1, Thyroid hormone receptor beta (Rattus norvegicus) (UniProt P18113); test: Binding affinity to the receptor was determined in nuclei of liver In vivo 1 hour after intravenous administration relative to T3; format: organism-based
T1 sequence (whole entry): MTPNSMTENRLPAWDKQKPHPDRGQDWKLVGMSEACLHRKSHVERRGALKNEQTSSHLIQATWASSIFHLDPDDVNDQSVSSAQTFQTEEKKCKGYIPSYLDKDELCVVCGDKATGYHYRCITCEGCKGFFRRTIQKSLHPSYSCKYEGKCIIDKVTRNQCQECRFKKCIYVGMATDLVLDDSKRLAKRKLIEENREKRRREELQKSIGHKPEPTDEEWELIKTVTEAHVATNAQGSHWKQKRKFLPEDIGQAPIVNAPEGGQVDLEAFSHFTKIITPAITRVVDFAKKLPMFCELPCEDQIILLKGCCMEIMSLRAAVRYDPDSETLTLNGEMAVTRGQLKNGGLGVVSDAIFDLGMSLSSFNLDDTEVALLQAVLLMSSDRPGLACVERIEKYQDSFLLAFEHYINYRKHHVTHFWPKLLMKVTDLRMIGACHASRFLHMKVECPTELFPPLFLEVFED

[12] = biological target: T1, Thyroid hormone receptor beta (Rattus norvegicus); test: Binding affinity to the receptor was determined in nuclei of heart in vivo 1 hour after intravenous administration relative to 3,5,3' triiodothyronine receptor
[13] = Selectivity, ratio between relative ID50 in liver and heart; how it was run: as §1
[14] = test system: Rattus norvegicus; test: Potency for induction of GPDH was measured 48 hr after single intramuscular injection relative to T3 in lheart; LM=low maximal response after 2 daily doses of 50 mg/kg; format: functional, organism-based; parameters: dose 50 mg/kg; settings: filed as partial agonist
[15] = test system: Rattus norvegicus; test: Percent increase in oxygen consumption after seven daily doses of test compound given intramuscularly, with concentration of compound at 3.3 mg/kg; format: functional; settings: route intramuscular
How it was run: (§2)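 Euthyroid rats given seven daily doses, intramuscular or oral, by line; whole-body oxygen consumption measured as percent increase in metabolic rate.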

[16] = test system: Rattus norvegicus; test: Percent increase in oxygen consumption after seven daily doses of test compound given perorally, with concentration of compound at 0.1 mg/kg; format: functional; settings: dose 10 mg/kg; route oral; in the assay text read “10 mg/kg” for “0.1 mg/kg”; how it was run: as §2
[17] = biological target: T1, Thyroid hormone receptor beta (Rattus norvegicus); test: Binding affinity to the receptor was determined in vitro in isolated nuclei of rat liver relative to T3; format: tissue-based
[18] = biological target: T1, Thyroid hormone receptor beta (Rattus norvegicus); test: Binding affinity to the receptor was determined in vivo in rat liver nuclei 1 h after intravenous administration relative to 3,5,3' triiodothyronine receptor
[19] = biological target: T1, Thyroid hormone receptor beta (Rattus norvegicus); test: Binding affinity to the receptor was determined in nuclei of heart in vivo 1 hour after intravenous administration relative to T3; format: organism-based
[20] = biological target: T1, Thyroid hormone receptor beta (Rattus norvegicus); test: In vitro binding affinity to the receptor was determined in isolated nuclei of heart relative to T3
[21] = biological target: T1, Thyroid hormone receptor beta (Rattus norvegicus); test: Binding affinity to the receptor was determined in nuclei of liver In vivo 1 hour after intravenous administration relative to 3,5,3' triiodothyronine receptor; format: organism-based
[22] = biological target: T1, Thyroid hormone receptor beta (Rattus norvegicus); test: Binding affinity to the receptor was determined in isolated nuclei of heart in vitro relative to 3,5,3' triiodothyronine receptor
[23] = biological target: T1, Thyroid hormone receptor beta (Rattus norvegicus); test: Selectivity, ratio of relative ID50 in liver and heart; how it was run: as §1
[24] = test system: Rattus norvegicus; test: Potency for induction of GPDH (mitochondrial cytochrome C3-phosphoglycerate oxidoreductase) was measured 48 hours after single intramuscular injection relative to T3 in liver; LM is low maximal response after 2 daily doses of 50 mg/kg; format: functional
[25] = test system: Rattus norvegicus; test: Potency for induction of GPDH (mitochondrial cytochrome C3-phosphoglycerate oxidoreductase) was measured 48 hr after single im injection relative to T3 in liver; I=inactive after 2 daily doses of 50 mg/kg; format: functional, organism-based; parameters: dose 50 mg/kg
[26] = test system: Rattus norvegicus; test: Percent increase in oxygen consumption after seven daily doses of test compound given perorally; I is inactive after 2 daily doses of 50 mg/kg; format: functional, organism-based; parameters: dose 50 mg/kg; how it was run: as §2
[27] = test system: Rattus norvegicus; test: Percent increase in oxygen consumption after seven daily doses of test compound given perorally, with concentration of compound at 5 mg/kg; format: functional; settings: route oral; how it was run: as §2
[28] = Partition coefficient at 25 degree Celsius in octanol/aqueous buffer at pH 6.02; format: physicochemical
[29] = Aqueous solubility at 37 degree Celsius at pH 7.38; format: physicochemical
How it was run: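 Solubility in aqueous medium at 37 °C, pH 7.38; given in units of ×10^5 mol/L.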

| SMILES | Relative ID50 [1] | Relative ID50 [2] | Relative IC50 [4] | Ratio [5] | Relative IC50 [6] | Relative ED50 [7] | Relative ED50 [8] | Relative ED50 [9] | Ratio [13] | further results |
| --- | --- | --- | --- | --- | --- | --- | --- | --- | --- | --- |
| N[C@@H](Cc1cc(I)c(Oc2ccc(O)c(Cc3ccc(O)cn3)c2)c(I)c1)C(=O)O | 2.5 | 31 | 15 | 12.4 | 20 | 1.7 | – | – | – | Relative ED50 [3]: Partial agonist |
| N[C@@H](Cc1cc(I)c(Oc2ccc(O)c(Cc3ccc(O)c(F)c3)c2)c(I)c1)C(=O)O | 0.37 | 0.6 | 31 | 1.62 | 31 | – | inactive | Partial agonist | – | – |
| N[C@@H](Cc1cc(I)c(Oc2ccc(O)c(Cc3ccccc3)c2)c(I)c1)C(=O)O | – | – | – | – | 15 | 2.2 | – | – | 17 | Relative ED50 [10]: 0.5; Relative ID50 [11]: 5.1; Relative ID50 [12]: 0.3 |
| N[C@@H](Cc1cc(I)c(Oc2ccc(O)c(Cc3ccncc3)c2)c(I)c1)C(=O)O | 1.6 | 7 | 15 | 4.38 | 8.5 | – | – | Partial agonist | – | Relative ED50 [3]: Partial agonist |
| CC(C)c1cc(Cc2cc(Oc3c(I)cc(C[C@H](N)C(=O)O)cc3I)ccc2O)ccc1O | 0.11 | 0.11 | 4.4 | 1 | 0.67 | – | – | Partial agonist | – | Relative ED50 [3]: Partial agonist |
| N#Cc1ccc(Cc2cc(Oc3c(I)cc(C[C@H](N)C(=O)O)cc3I)ccc2O)cc1 | – | – | – | – | 13 | – | inactive | Partial agonist | 27.7 | Relative ID50 [11]: 6.1; Relative ID50 [12]: 0.22 |
| N[C@@H](Cc1cc(I)c(Oc2ccc(O)c(Cc3ccc([N+](=O)[O-])cc3)c2)c(I)c1)C(=O)O | 0.71 | 9.8 | 64 | 13.8 | 20 | – | – | Partial agonist | – | Relative ED50 [10]: 0.9 |
| Cc1cc(Cc2cc(Oc3c(I)cc(C[C@H](N)C(=O)O)cc3I)ccc2O)ccc1O | 0.1 | 0.35 | 9.7 | 3.5 | 7.4 | – | inactive | Partial agonist | – | – |
| Cc1cc(O)c(Cc2ccc(O)nc2)cc1Oc1c(I)cc(C[C@H](N)C(=O)O)cc1I | – | – | – | – | 0.028 | – | – | – | – | – |
| N[C@@H](Cc1cc(I)c(Oc2ccc(O)c(Cc3ccccc3O)c2)c(I)c1)C(=O)O | – | – | – | – | 0.81 | – | – | Partial agonist | 1 | Relative ED50 [14]: Partial agonist; Relative ID50 [11]: 0.024; Relative ID50 [12]: 0.024 |
| N[C@@H](Cc1cc(I)c(Oc2ccc(O)c(Cc3ccc(O)nn3)c2)c(I)c1)C(=O)O | 0.4 | 38 | 4 | 95 | 2 | 2.4 | – | – | – | Relative ED50 [10]: <0.1; Increase [15]: 19%; Increase [16]: 20% |
| N[C@@H](Cc1cc(I)c(Oc2ccc(O)c(Cc3ccccn3)c2)c(I)c1)C(=O)O | 0.54 | 2.4 | 3.5 | 4.44 | 0.96 | – | – | – | – | Relative ED50 [3]: Partial agonist |
| N[C@@H](Cc1cc(I)c(Oc2ccc(O)c(Cc3ccc(O)c(Cl)c3)c2)c(I)c1)C(=O)O | 0.07 | 0.07 | 15 | 1 | 5.9 | – | inactive | Partial agonist | – | – |
| N[C@@H](Cc1cc(I)c(Oc2ccc(O)c(Cc3ccnc(O)c3)c2)c(I)c1)C(=O)O | – | – | – | – | – | – | inactive | Partial agonist | 20 | Relative IC50 [17]: 0.042; Relative ID50 [18]: 0.07 |
| O=C(O)CCc1cc(Br)c(Oc2ccc(O)c(Cc3ccc(O)nc3)c2)c(Br)c1 | – | – | – | – | – | 2 | – | – | – | Relative ED50 [10]: 0.04; Relative IC50 [17]: 31.6; Relative ID50 [19]: 4.2; Relative IC50 [20]: 33.2 |
| Cn1cc(Cc2cc(Oc3c(I)cc(C[C@H](N)C(=O)O)cc3I)ccc2O)ccc1=O | – | – | – | – | 0.76 | – | inactive | Partial agonist | 74.1 | – |
| N[C@@H](Cc1cc(I)c(Oc2ccc(O)c(Cc3ccc(F)cc3)c2)c(I)c1)C(=O)O | – | – | – | – | 60 | – | – | – | – | Relative ED50 [10]: 3.7; Relative ID50 [21]: 98; Relative IC50 [22]: 43; Relative ID50 [12]: 8.6; Ratio [23]: 11.4; Relative ED50 [24]: 5.7 |
| Nc1ccc(Cc2cc(Oc3c(I)cc(C[C@H](N)C(=O)O)cc3I)ccc2O)cc1 | 0.023 | 0.21 | 1.1 | 9.13 | 0.63 | – | inactive | – | – | Relative ED50 [25]: inactive |
| N[C@@H](Cc1cc(I)c(Oc2ccc(O)c(Cc3cnc(O)nc3)c2)c(I)c1)C(=O)O | – | – | – | – | – | – | inactive | – | 45.2 | Relative IC50 [17]: 0.15; Relative ED50 [25]: inactive; Relative IC50 [20]: 0.58; Relative ID50 [18]: 0.28 |
| N[C@H](Cc1cc(I)c(Oc2ccc(O)c(Cc3ccc(O)nc3)c2)c(I)c1)C(=O)O | – | – | 1.9 | – | 1.1 | 1 | inactive | – | – | % increase O2 consumption [26]: inactive |
| N[C@@H](Cc1cc(I)c(Oc2ccc(O)c(Cc3ccc(O)cc3)c2)c(I)c1)C(=O)O | – | – | – | – | 17 | – | – | – | 27.1 | Relative ED50 [10]: <0.1; Relative ID50 [11]: 19; Relative ED50 [24]: 2.2 |
| N[C@@H](Cc1cc(Cl)c(Oc2ccc(O)c(Cc3ccc(O)nc3)c2)c(Cl)c1)C(=O)O | 0.5 | 13 | 0.53 | – | 0.49 | 1.2 | – | – | – | Relative ED50 [3]: Partial agonist; Increase [27]: 31%; logD [28]: 0.6; Increase [15]: 26%; solubility [29]: 100 µM (≈ 44.9 µg/mL) |
| N[C@@H](Cc1cc(I)c(Oc2ccc(O)c(Cn3ccc(=O)cc3)c2)c(I)c1)C(=O)O | 0.013 | 2.7 | 0.4 | 208 | 0.25 | 1.4 | inactive | – | – | – |
